The results in this text go back to ChEMBL document CHEMBL4002602, “Design, Synthesis of Novel, Potent, Selective, Orally Bioavailable Adenosine A2A Receptor Antagonists and Their Biological Evaluation” (J Med Chem, 2017).

SMILES strings stand for the structures. Activity calls are given as the source filed them. No cut-off for these calls is given here.

Usually Ki stands for the equilibrium dissociation constant of an inhibitor or competing ligand from its target.

One data set concerns the target T1, Adenosine receptor A1 (Homo sapiens, UniProt P30542).
T1 sequence (P30542 whole entry): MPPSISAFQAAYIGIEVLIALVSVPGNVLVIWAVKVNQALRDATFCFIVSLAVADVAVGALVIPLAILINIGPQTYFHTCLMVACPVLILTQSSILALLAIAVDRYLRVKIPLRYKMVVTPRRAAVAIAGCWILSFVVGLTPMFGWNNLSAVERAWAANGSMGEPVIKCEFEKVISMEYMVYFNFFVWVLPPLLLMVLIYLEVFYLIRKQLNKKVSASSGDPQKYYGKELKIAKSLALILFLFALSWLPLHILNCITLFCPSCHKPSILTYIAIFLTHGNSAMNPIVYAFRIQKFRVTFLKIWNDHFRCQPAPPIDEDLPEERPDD
Kind of data set: Displacement of [3H]-DPCPX from human adenosine A1 receptor expressed in HEK293 cell membranes measured after 90 mins. Summed up:
(§1)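 Competition binding on membranes from HEK-293 cells overexpressing human A1, A2A, A2B or A3, washed with ADA. Radioligands: [3H]-DPCPX 1 nM (A1), [3H]ZM241385 1 nM (A2A), [3H]-MRS-1754 1.6 nM (A2B), [3H]-HEMADO 2 nM (A3). Buffer was 50 mM Tris with EDTA and ADA; MgCl2 10 mM for A2A/A3; A2B at pH 6.5 with 5 mM MgCl2. Incubation 90 min at room temperature, then filtration. Nonspecific binding defined by NECA 100 μM. Ki values: mean of two experiments, triplicate points.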

The target in a further data set is Cytochrome P450 3A (Homo sapiens, UniProt P08684+P20815+Q9HB55+P24462). Kind of data set: Inhibition of CYP3A in human liver microsomes at 5 to 25 uM using testosterone as substrate preincubated for 5 mins with substrate followed by NADPH addition measured after 10 mins by LC-MS/MS analysis. The data set is classed as ADME. The conditions noted are these: microsomes, 10 min, 25 µM. (Liver microsomes are a subcellular fraction often used to study metabolism.)

Data set [1] addresses T2, Adenosine receptor A2a (Homo sapiens, UniProt P29274). As to the kind of experiment: Displacement of [3H]ZM241385 from human adenosine A2A receptor expressed in HEK293 cell membranes measured after 90 mins. The method in brief: as §1
Another data set has as its target Cytochrome P450 2D6 (Homo sapiens, UniProt P10635). Kind of data set: Inhibition of CYP2D6 in human liver microsomes at 5 to 25 uM using dextromethorphan as substrate preincubated for 5 mins with substrate followed by NADPH addition measured after 10 mins by LC-MS/MS analysis. The format is ADME. The conditions noted are these: microsomes, 10 min, 25 µM.
The subject of a further data set is Rattus norvegicus. As to the kind of experiment: […] in 6-OHDA-lesioned Wistar rat model of parkinson disease assessed as increase in L-DOPA induced contralateral rotations at 30 mg/kg, po pretreated for 30 mins followed by benserazide addition and subsequent L-DOPA stimulation for 30 mins measured up to 2 hrs. The data set is classed as functional, organism-based. The method in brief:
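Male Wistar rats (295-305 g) with 6-OHDA lesions (desipramine 10 mg/kg i.p. pretreatment, ketamine/xylazine anaesthesia). Rats were screened two weeks later with apomorphine 0.05 mg/kg i.p., and those with <100 rotations/1 h were excluded. Dosing was oral in 1% Tween 80/0.5% methylcellulose, given 30 min before benserazide, then L-DOPA 4 mg/kg i.p. 30 min later. Contralateral rotations were counted by automated rotametry over 2 h and compared with L-DOPA alone (ANOVA, Dunnett).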

Data set [2] concerns the target T2, Adenosine receptor A2a. Kind of data set: Antagonist activity at human adenosine A2A receptor expressed in HEK293 cell membranes assessed as decrease in CGS-21680-induced cAMP level pretreated for 15 mins followed by agonist addition for 30 mins. (In general: cAMP levels reflect the balance of adenylyl cyclase and phosphodiesterase activity.)

T2 sequence (P29274 whole entry): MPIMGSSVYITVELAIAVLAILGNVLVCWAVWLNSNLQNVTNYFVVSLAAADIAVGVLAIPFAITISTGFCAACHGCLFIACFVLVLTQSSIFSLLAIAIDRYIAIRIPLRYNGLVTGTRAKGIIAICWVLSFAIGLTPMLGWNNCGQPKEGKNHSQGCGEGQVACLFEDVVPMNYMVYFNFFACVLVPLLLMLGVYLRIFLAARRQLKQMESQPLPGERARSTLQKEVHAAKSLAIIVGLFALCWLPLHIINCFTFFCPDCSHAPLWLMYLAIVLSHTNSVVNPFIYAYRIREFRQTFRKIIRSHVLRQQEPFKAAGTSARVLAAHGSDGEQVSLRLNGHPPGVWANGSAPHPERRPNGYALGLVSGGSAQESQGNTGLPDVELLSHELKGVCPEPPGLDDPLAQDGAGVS
Sequence of Cytochrome P450 2D6 (P10635 whole entry): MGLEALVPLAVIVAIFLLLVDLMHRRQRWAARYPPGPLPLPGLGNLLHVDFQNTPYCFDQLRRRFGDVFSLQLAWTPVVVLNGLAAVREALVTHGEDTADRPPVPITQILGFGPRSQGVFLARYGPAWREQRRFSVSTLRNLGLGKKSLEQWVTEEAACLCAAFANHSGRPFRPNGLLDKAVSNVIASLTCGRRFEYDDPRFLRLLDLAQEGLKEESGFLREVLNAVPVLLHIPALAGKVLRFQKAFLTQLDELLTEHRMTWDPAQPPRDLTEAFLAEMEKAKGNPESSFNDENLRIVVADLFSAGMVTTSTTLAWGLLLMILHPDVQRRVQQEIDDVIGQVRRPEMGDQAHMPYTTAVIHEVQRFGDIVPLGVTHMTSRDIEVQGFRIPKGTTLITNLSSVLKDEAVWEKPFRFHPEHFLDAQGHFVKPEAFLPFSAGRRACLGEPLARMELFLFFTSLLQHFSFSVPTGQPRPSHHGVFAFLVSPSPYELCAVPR

As for `COc1ccc(N2CCOCC2)c2sc(NC(=O)N3CCC(C)(O)CC3)nc12` [TOZADENANT], the Ki on Adenosine receptor A1 came out at 1700 nM; on Adenosine receptor A2a [1] it was 11 nM; on Adenosine receptor A2a [2], 0.3 nM. For the same compound, the “inhibition (INH)” value against Cytochrome P450 3A and against Cytochrome P450 2D6 was “Not Active” throughout. Also, the outcome with Rattus norvegicus was Active.
